Laboratory results from ChEMBL document CHEMBL1649568, “Efficacy of aerosol MP-376, a levofloxacin inhalation solution, in models of mouse lung infection due to Pseudomonas aeruginosa” (Antimicrob Agents Chemother, 2009).
Converted amounts (≈) assume the structure as drawn.

Legend:
Mus musculus [1] = test: Cmax in mouse at 60 mg/kg, administered as single dose through aerosol; format: ADME, organism-based; set-up: dose 60 mg/kg; settings: in vivo, inhaled_or_intranasal
Mus musculus [2] = test: Cmax in mouse at 60 mg/kg, ip administered as single dose; format: ADME, organism-based; set-up: dose 60 mg/kg, route intraperitoneal; settings: in vivo
Pseudomonas aeruginosa [3] = test: Antimicrobial activity against Pseudomonas aeruginosa ATCC 27853 infected in Swiss neutropenic mouse assessed as reduction in lung bacterial load at […], ip BID administered 24 hrs post infection; format: functional; settings: route intraperitoneal
Pseudomonas aeruginosa [4] = test: Antimicrobial activity against Pseudomonas aeruginosa ATCC 27853 infected in Swiss neutropenic mouse assessed as reduction in lung bacterial load at 63 mg/kg, ip BID administered 24 hrs post infection; format: functional; settings: route intraperitoneal
In short: (§1)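 Female Swiss mice (5–6 wk) made neutropenic with cyclophosphamide 150 mg/kg i.p. on days 1 and 3. On day 4, intratracheal instillation of 0.05 ml strain ATCC 27853 suspension at ca. 1–6 × 10⁵ CFU/ml. From 24 h postinfection, two i.p. doses over 24 h, n = 8. Lungs taken 12–16 h after the last dose, homogenized in saline and plated; mean log CFU/lung compared with an untreated baseline group.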

Pseudomonas aeruginosa [5] = test: Antimicrobial activity against Pseudomonas aeruginosa ATCC 27853 infected in Swiss neutropenic mouse assessed as reduction in lung bacterial load at 32 mg/kg, ip BID administered 24 hrs post infection; format: functional; settings: route intraperitoneal; in short: as §1
Pseudomonas aeruginosa [6] = test: Antimicrobial activity against Pseudomonas aeruginosa NH57388A infected in Swiss neutropenic mouse assessed as lung bacterial load at 60 mg/kg, ip BID administered 24 hrs post infection (reference value: 8.89 logCFU); format: functional; settings: route intraperitoneal
Pseudomonas aeruginosa [7] = test: Antimicrobial activity against Pseudomonas aeruginosa NH57388A infected in Swiss neutropenic mouse assessed as lung bacterial load at 30 mg/kg, ip BID administered 24 hrs post infection (reference value: 8.89 logCFU); format: functional; settings: route intraperitoneal
Pseudomonas aeruginosa [8] = test: Antimicrobial activity against Pseudomonas aeruginosa NH57388A infected in Swiss neutropenic mouse assessed as lung bacterial load at 15 mg/kg, ip BID administered 24 hrs post infection (reference value: 8.89 logCFU); format: functional; settings: route intraperitoneal
Pseudomonas aeruginosa [9] = test: Antimicrobial activity against Pseudomonas aeruginosa ATCC 27853 by broth microdilution method; format: functional
In short: (§2)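 Broth microdilution per CLSI. Inoculum 5 × 10⁵ CFU/ml, twofold dilutions of antibiotic in medium, 24 h at 35°C. Growth read at 600 nm and by eye with a reading mirror. MIC is the lowest concentration with no visible growth.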

Pseudomonas aeruginosa [10] = test: Antimicrobial activity against Pseudomonas aeruginosa isolate NH57388A by broth microdilution method; format: functional; in short: as §2
Mus musculus [11] = species: Mus musculus; test: Toxicity in Pseudomonas aeruginosa ATCC 27853 infected Swiss mouse; format: functional
Pseudomonas aeruginosa [12] = test: Bactericidal activity against Pseudomonas aeruginosa NH57388A infected in Swiss neutropenic mouse assessed as reduction in lung bacterial load at 60 mg/kg BID administered 24 hrs post infection through aerosol; format: functional
In short: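 In the chronic alginate-embedded NH57388A lung infection (cyclophosphamide 150 mg/kg i.p. once, 4 days before; about 10⁸ CFU/ml inoculum), mice got aerosol doses by microsprayer (50 µl, isoflurane) twice daily for 3 days from 24 h postinfection. Lungs homogenized and plated 12–16 h after the final dose; log CFU/lung.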

Pseudomonas aeruginosa [13] = test: Antimicrobial activity against Pseudomonas aeruginosa ATCC 27853 infected in Swiss neutropenic mouse assessed as mouse survival rate at 60 mg/kg BID administered 24 hrs post infection through aerosol
Pseudomonas aeruginosa [14] = test: Antimicrobial activity against Pseudomonas aeruginosa ATCC 27853 infected in Swiss neutropenic mouse assessed as mouse survival rate at 400 mg/kg BID administered 24 hrs post infection through aerosol; format: functional
In short: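 Female Swiss mice were made neutropenic (cyclophosphamide 150 mg/kg i.p., days 1 and 3) and infected intratracheally on day 4 with ATCC 27853, 0.05 ml at ca. 1–6 × 10⁵ CFU/ml. Aerosol via microsprayer to the bifurcation (50 µl) under isoflurane, twice daily for 48 h from 24 h postinfection. Survival observed to 9 days postinfection, n = 10.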

| Cmax (Mus musculus [1]) [mg/kg] | Cmax (Mus musculus [2]) [mg/kg] | SMILES | log10cfu (Pseudomonas aeruginosa [3]) | log10cfu (Pseudomonas aeruginosa [4]) | log10cfu (Pseudomonas aeruginosa [5]) | log10cfu (Pseudomonas aeruginosa [6]) | log10cfu (Pseudomonas aeruginosa [7]) | log10cfu (Pseudomonas aeruginosa [8]) | MIC (Pseudomonas aeruginosa [9]) [µg/mL] | MIC (Pseudomonas aeruginosa [10]) [µg/mL] | MTD (Mus musculus [11]) [mg/kg] | log10cfu (Pseudomonas aeruginosa [12]) | Activity (Pseudomonas aeruginosa [13]) [%] | Activity (Pseudomonas aeruginosa [14]) [%] |
| --- | --- | --- | --- | --- | --- | --- | --- | --- | --- | --- | --- | --- | --- | --- |
| 550 | 18.6 | C[C@H]1COc2c(N3CCN(C)CC3)c(F)cc3c(=O)c(C(=O)O)cn1c23.C[C@H]1COc2c(N3CCN(C)CC3)c(F)cc3c(=O)c(C(=O)O)cn1c23.O [LEVOFLOXACIN] | 3.5 | 2.7 | 0.65 | 4.93 | 5.73 | 7.83 |  |  |  |  |  |  |
|  |  | NC[C@H]1O[C@H](O[C@H]2[C@H](O)[C@@H](O[C@H]3O[C@H](CO)[C@@H](O)[C@H](N)[C@H]3O)[C@H](N)C[C@@H]2N)[C@H](N)C[C@@H]1O [TOBRAMYCIN] |  |  |  |  |  |  | 0.25 (≈ 0.535 µM) | 0.5 (≈ 1.07 µM) | 60 | 2.9 | 60 |  |
|  |  | C[C@H]1[C@H](NC(=O)/C(=N\OC(C)(C)C(=O)O)c2csc(N)n2)C(=O)N1S(=O)(=O)O [AZTREONAM] |  |  |  |  |  |  | 4 (≈ 9.19 µM) | 4 (≈ 9.19 µM) | 400 |  |  | 20 |
